Bioassay records deposited in PubChem BioAssay by several laboratories.
Compounds with a hit are over-represented: about 12% of the library has one in this group of screens.
Lmaj promast – Leishmania major promastigote growth inhibition | Leishmania major promastigotes, resazurin fluorescence viability | inhibition, % at 10 µM | 9% of 200,000 active | AID 1063; in the data active means inhibition above about 50%;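 further: promastigotes grown with compound for 44 hours at 28 °C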
ABCG2 block – blocks JC-1 efflux by human ABCG2 transporter; Q9UNQ0; AID 1325; inhibition, % at 6.6 µM; 0.1% of 190,000 active; IgMXP3 cells, flow cytometry;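 active means inhibition above 80%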;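 further: 0% = DMSO and 100% = nicardipine control wells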
Target sequence (Q9UNQ0 whole entry, looked up): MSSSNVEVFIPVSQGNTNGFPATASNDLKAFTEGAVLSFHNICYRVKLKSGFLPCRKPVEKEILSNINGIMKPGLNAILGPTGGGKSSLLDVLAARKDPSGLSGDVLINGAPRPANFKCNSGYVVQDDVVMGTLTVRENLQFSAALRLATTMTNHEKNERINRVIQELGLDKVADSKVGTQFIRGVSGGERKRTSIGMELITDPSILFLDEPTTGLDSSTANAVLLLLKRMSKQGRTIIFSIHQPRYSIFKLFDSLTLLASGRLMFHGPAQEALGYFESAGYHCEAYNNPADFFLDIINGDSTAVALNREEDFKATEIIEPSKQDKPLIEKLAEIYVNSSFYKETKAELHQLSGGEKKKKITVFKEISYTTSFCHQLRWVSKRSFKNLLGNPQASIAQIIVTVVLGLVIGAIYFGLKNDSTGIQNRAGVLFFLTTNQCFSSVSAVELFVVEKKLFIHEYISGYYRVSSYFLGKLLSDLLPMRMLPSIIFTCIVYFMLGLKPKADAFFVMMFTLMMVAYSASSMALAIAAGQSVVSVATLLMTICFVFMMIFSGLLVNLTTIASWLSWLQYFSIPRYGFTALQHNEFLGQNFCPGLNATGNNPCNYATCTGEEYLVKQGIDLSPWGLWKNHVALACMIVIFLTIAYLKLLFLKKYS
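Incubation: cells with compound and JC-1, 10 min at 25 °C, rotating, no wash / Test system: IgMXP3 (ABCG2) plus far-red-tagged CCRF-Adr (ABCB1) cells / Compound dosing: one concentration, 6.6 µM final / Also added: JC-1 fluorescent substrate / Evaluation: efflux inhibition in percent versus controls / Detection: flow cytometry, 530 nm JC-1 signal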
RAM network inh – yeast RAM network inhibition. S. cerevisiae dse1pr::URA3 reporter, 5-FOA growth OD615, 2 d; analog-sensitive cbk1-as2 kinase mutant strain. inhibition, % at 50 µM. 1.8% of 190,000 active. AID 868;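 active means inhibition above a set limit, 3 SD over mean compound inhibition, cut at about 8.4% in these data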;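 further: 0% = DMSO-only wells with no growth and 100% = 10 µM 1-NA-PP1 full growth; inhibition rescues growth on 5-FOA so higher OD means more RAM inhibition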
ABCB1 inh – blocks JC-1 efflux by human ABCB1 transporter; CCRF-Adr cells, flow cytometry; inhibition, % at 6.6 µM; 0.067% of 190,000 active; in the data active means inhibition above about 40%;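 further: 0% = vehicle and 100% = reference inhibitor; higher value means more JC-1 retained so stronger ABCB1 efflux block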
WT yeast gro inh – growth inhibition of WT yeast, mitochondrial fusion screen; mitochondrial fusion phenotypic screen, WT strain; inhibition, % at 10 µM; 2.1% of 190,000 active; AID 1362; in the data active means inhibition above about 58%; tested in S. cerevisiae
Starred values were filed as active, the others as inactive; . = not tested or not shown.

SMILES | Lmaj promast | ABCG2 block | RAM network inh | ABCB1 inh | WT yeast gro inh
O=C(c1ccccc1F)N1CCN(c2ccc([N+](=O)[O-])c3cccnc23)CC1 | 63.4* | 7.9 | 3.2 | 1.1 | -18.2
O=C(CCNC(=O)c1ccccc1Cl)Nc1nc(-c2ccc(F)cc2)cs1 | 0.6 | 0.2 | 1.5 | 0.1 | 5.2
Cc1ccc(/C=C/C(=O)O)cc1S(=O)(=O)NCc1ccco1 | -7.0 | 1.0 | -0.6 | 0.6 | -28.9
O=C(Cc1ccc(-n2c(=O)[nH]c3ccsc3c2=O)cc1)N1CCN(c2ccc(Cl)cc2)CC1 | 70.1* | 1.1 | 8.4* | -0.2 | 0.4
COc1ccc(-n2c(SCC(=O)Nc3ccc4c(c3)OCO4)nc3c(c2=O)SCC3)cc1 | 10.8 | 1.5 | 1.9 | 0.8 | 17.3
CCN(CC(=O)Nc1cc(C)nn1-c1nc(C)cc(C)n1)Cc1ccccc1 | 52.6* | 7.9 | 1.0 | 6.3 | 51.3
CCCCCCOc1ccc(N2C(=O)CC(S/C(N)=N/N=C(\C)c3cccs3)C2=O)cc1 (configuration not stated) | -2.4 | -9.9 | 5.2 | -1.4 | 38.1
CNC(=O)COc1ncnc2sccc12 | 0.0 | 26.0 | 0.0 | 1.9 | -3.2
Cc1ccc(N(CC(=O)NCCSCc2ccco2)S(C)(=O)=O)cc1 | -1.6 | 5.8 | 2.9 | 1.7 | 6.7
O=S(=O)(c1cccc2nsnc12)N1CCN(C/C=C/c2ccccc2)CC1 | 80.8* | 2.6 | 2.1 | 1.0 | 23.9
O=C(Oc1ccc(Nc2ncnc3ccccc23)cc1)c1cccnc1 | 0.7 | 0.6 | 2.3 | 0.2 | -8.9
O=C(c1cccs1)n1nc(-c2ccco2)nc1SCc1ccccc1 | -4.7 | 0.9 | 10.1* | 0.0 | 8.5
Cc1cc(C)c2c(N)c(C(=O)c3ccc(Cl)cc3Cl)sc2n1 | 100.1* | 1.4 | 5.5 | 0.1 | 1.7
Cc1ccc(NC(=O)CSc2nc(=O)cc(N)n2CCc2ccccc2)cc1 | -1.3 | -2.2 | 0.0 | -0.1 | 8.8
COc1ccc2cc3cc(C(=O)NCc4cccnc4)oc3nc2c1 | 14.8 | 8.0 | 2.2 | 1.6 | -0.9
N=c1n(CCO)c2ccccc2n1Cc1ccccc1Cl | 6.5 | 1.1 | 2.3 | 0.3 | -8.6
COc1ccc(CCNC(=O)c2nnn(CC(=O)Nc3cccc(F)c3)c2N)cc1OC | -1.0 | 2.7 | 1.9 | 0.0 | 10.0
O=C(O)CCC(NC(=O)c1ccc(Cl)cc1)C(=O)O (configuration not stated) | -2.8 | -0.1 | 0.4 | -0.1 | -4.1
Cc1ccccc1CSc1ccc2nnc(-c3ccccn3)n2n1 | 34.8 | 3.2 | 1.0 | 0.5 | -7.2
Cc1cccc2sc(N(CCN(C)C)C(=O)/C=C/c3cccs3)nc12 | 18.5 | 22.6 | 1.0 | 9.4 | 12.9
O=C(CN1CCCCCCC1)N/N=C/c1ccc(F)cc1F | 60.6* | 2.3 | 0.1 | 0.1 | -2.6
CN(C(=O)COC(=O)c1ccc2[nH]c3c(c2c1)CCCC3)C1CCS(=O)(=O)C1 (configuration not stated) | 36.7 | 2.1 | 3.1 | 0.4 | 8.1
Cc1nn(Cc2ccc(Cl)cc2)c(C)c1NC(=O)C1CC=CCC1C(=O)O (configuration not stated) | -6.3 | 2.7 | 0.2 | 0.2 | -6.6
Cc1ccc([N+](=O)[O-])cc1NC(=O)CCSc1ccc(Cl)cc1 | 1.2 | 7.4 | 3.5 | 1.3 | 26.1
CCC(=O)N(Cc1c(C)nn(-c2ccccc2)c1Cl)c1ccc(Cl)cc1 | 64.7* | -7.0 | 1.2 | 0.0 | 23.5
SMILES | Lmaj promast | ABCG2 block | RAM network inh | ABCB1 inh | WT yeast gro inh
CCC(c1nnnn1C(C)(C)C)N1CCN(c2cc(Cl)ccc2C)CC1 (configuration not stated) | 1.3 | 9.3 | 1.2 | 2.9 | 72.7*
Cc1cccc(NC(=O)C2Cc3ccccc3CN2C(=O)OCc2ccccc2)c1C (configuration not stated) | 98.2* | 41.3 | 2.3 | 10.8 | 25.1
Cc1nn(-c2ccccc2)c(Cl)c1/C=C1\C(=O)N(C)C(=S)N1C | -1.5 | 5.3 | 1.8 | 1.1 | 17.4
CC1CN(S(=O)(=O)c2ccc(C(=O)Nc3sc4c(c3C(N)=O)CCN(C)C4)cc2)CC(C)O1 (configuration not stated) | 1.0 | 3.4 | 0.7 | 0.0 | 7.1
O=C(OCc1nc2ccccc2s1)C1CCN(S(=O)(=O)c2cccs2)CC1 | -1.2 | 2.4 | 9.9* | 0.9 | 2.7
O=C(Nc1ccc(C(=O)OC[C@@H]2CCCN3CCCC[C@H]23)cc1)c1cccc(Br)c1 | 68.4* | 10.2 | 2.6 | 2.5 | 11.6
CCc1ccc(C(=O)Cn2ncc(Cl)c(Cl)c2=O)cc1 | 28.2 | 7.6 | 3.5 | 0.8 | -16.2
Cc1cc(Nc2ccccc2)n(-c2ccccc2)n1 | 7.1 | 4.6 | 0.5 | 0.8 | 23.9
O=C(COc1ccc(Cl)cc1Cl)NNC(=S)Nc1ccc(F)cc1 | -3.1 | 23.0 | 4.1 | 1.8 | 61.7*
Cc1ccccc1-c1nn(-c2ccc(F)cc2F)cc1CNCCN(C)C | 74.2* | 5.0 | 0.1 | 1.9 | 6.8
O=C(CN1CCCCCC1)N/N=C/c1cccs1 | -5.2 | 1.5 | 2.2 | 0.4 | 4.0
O=C(O)c1[nH]c2ccc(Cl)cc2c1CC(=O)N1CCN(c2ccccc2)CC1 | -13.6 | -0.2 | 11.4* | 0.1 | 19.2
O=C(/C=C/c1ccc2c(c1)OCO2)NCCSCc1cccc(Cl)c1 | 2.6 | 0.9 | 9.0* | -0.1 | 52.5
CC(=O)c1cccc(NC(=O)C2CCCN(S(=O)(=O)c3ccc(F)cc3)C2)c1 (configuration not stated) | 6.5 | 2.6 | 2.1 | 0.9 | 4.8
Cc1ccc(NC(=O)Cc2nc(CCl)cs2)cc1 | 67.8* | 12.0 | 2.5 | 0.1 | 1.1
O=C(Nc1ccccc1C(=O)OCC(=O)c1c[nH]c2ccccc12)c1ccco1 | 11.9 | -3.4 | 3.0 | -0.4 | 5.2
Cc1ccc(C(C)C)cc1OCC(=O)N/N=C/c1ccc2c(c1)OCCO2 | 90.0* | 12.4 | 0.5 | 0.8 | 76.9*
COc1ccc(CS(=O)c2nc(C)cc(C)c2S(C)(=O)=O)cc1 (configuration not stated) | 0.1 | 0.6 | 2.8 | -0.1 | -11.7
COc1cc(-c2cc(N)n(S(=O)(=O)c3ccc(F)cc3)n2)cc(OC)c1OC | 22.1 | 2.0 | 0.2 | 0.9 | 1.5
CCc1cc(OCCCCNCc2ccccc2)ccc1Cl | 99.0* | 1.7 | -0.4 | 1.1 | 85.5
